High-throughput results as filed in PubChem BioAssay.
PAFAH1B3 inh – inhibitors of human PAFAH1B3. recombinant PAFAH1B3, FP-rhodamine probe, fluorescence polarization. inhibition, % at 3.39 µM. 0.28% of 340,000 active. AID 492972;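 active = inhibition above the screen-wide average of all tested compounds plus 3 SD, cut at about 25% in these data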;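 note: 0% = enzyme with DMSO only and 100% = wells lacking PAFAH1B3 protein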
GRIN3A LBD mod – modulators (binders) of human NR3A ligand-binding domain; Tm shift relative to glycine control, % at 25 µM; 2.5% of 340,000 active; NR3A LBD differential scanning fluorimetry, Tm shift; 0% = protein alone, 100% = glycine-bound protein;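 active = melting temperature shift of at least 10% of the positive control shift, at one fixed dose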
PAFAH1B2 inh – PAFAH1B2 (human) inhibition. P68402. recombinant PAFAH1B2, FP-rhodamine activity probe, fluorescence polarization. inhibition, % at 3.39 µM. 1.2% of 340,000 active. AID 492953;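 active = inhibition above the mean of all tested compounds plus 3 SD, cut at about 24% in these data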;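 note: 0% = enzyme with DMSO and 100% = wells lacking PAFAH1B2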
UCH37 inh – inhibitors of human deubiquitinating enzyme UCH37. purified proteasome/UCH37, Ub-AMC cleavage fluorescence. 0.33% of 330,000 active. inhibition, % (test concentration not listed);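 active = mean inhibition over replicate wells above about 20%, limit read from the data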;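 note: 0% = compound-free wells with enzyme and 100% = wells lacking proteasome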
Target sequence (Q9Y5K5 whole entry, looked up): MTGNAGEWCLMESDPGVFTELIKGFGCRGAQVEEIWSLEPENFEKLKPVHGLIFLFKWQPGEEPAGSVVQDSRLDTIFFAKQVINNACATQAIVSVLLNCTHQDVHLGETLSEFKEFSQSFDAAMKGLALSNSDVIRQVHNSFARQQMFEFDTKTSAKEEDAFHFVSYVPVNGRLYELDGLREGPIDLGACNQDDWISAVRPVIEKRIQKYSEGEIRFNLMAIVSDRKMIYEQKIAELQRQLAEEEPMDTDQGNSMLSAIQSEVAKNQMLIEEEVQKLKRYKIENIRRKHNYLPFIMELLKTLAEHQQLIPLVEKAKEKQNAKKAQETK
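Signal – fluorescence, ex 355 nm, em 460 nm · System – Proteasome-bound UCH37 · Input – 0.15 nM proteasome as dispensed · Timing – 30 min preincubation with enzyme, 25 min cleavage at room temperature · Read-out basis – percent inhibition of cleavage signal versus uninhibited and no-proteasome wells · Medium – Tris-HCl pH 7.4 with ATP-MgCl2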
PAFAH2 inh – inhibitors of human PAFAH2; Q99487; recombinant PAFAH2, FP-rhodamine activity probe, fluorescence polarization; inhibition, % at 3.39 µM; 0.99% of 340,000 active; AID 492956;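 active = inhibition above the mean over all tested compounds plus 3 SD, cut at about 30% in these data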;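 note: inhibitors block probe labeling of enzyme so polarization drops; 0% = enzyme with DMSO and 100% = wells lacking PAFAH2 protein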
pPAFAH FP inh – pPAFAH (human) enzyme inhibition; recombinant pPAFAH, FP-rhodamine probe fluorescence polarization; 1.5% of 330,000 active; inhibition, % at 3.39 µM; Q13093;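 active = inhibition above the mean inhibition across the screen plus 3 SD, cut at about 25% in these data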;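 note: inhibitors block binding of the rhodamine activity-based probe so polarization drops; 0% = enzyme with DMSO and 100% = wells lacking pPAFAH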
Numbers without * were called inactive; x = no result given. Rows were chosen to be rich in hits. Some 4.8% of all compounds tested hit in one or more screens of this group.

SMILES	PAFAH1B3 inh	GRIN3A LBD mod	PAFAH1B2 inh	UCH37 inh	PAFAH2 inh	pPAFAH FP inh
COC(=O)CSc1ccc(S(=O)(=O)N2CCC(C)CC2)cc1[N+](=O)[O-]	-5	-6	27*	3	-4	2
S=C(NCCSCc1ccc(Cl)cc1Cl)Nc1ccccc1	-4	17*	17	1	-8	0
N#CC1=C(N)Oc2cc(N)ccc2C1c1ccc(F)cc1F (centres undefined)	3	-3	5	x	2	27*
Cc1ccc(/C=N/Nc2cccc3cccnc23)c(O)c1	5	10*	8	x	4	8
Cc1ccc(Nc2ccc(NCc3ccccc3)nn2)cc1C	2	-7	5	1	9	16
CC(=O)NC(CCS(C)(=O)=O)C(=O)Nc1ccc(Cl)c(Cl)c1 (centres undefined)	-6	-3	-1	3	1	27*
Cc1ccc(NN=C(C#N)C(=O)c2ccsc2)cc1	x	x	x	6	x	x
CN(C)c1cccc(F)c1C(=O)NC(=O)Nc1ccc(Cl)cc1	4	11*	5	x	9	x
Cc1ccc(C(C(=O)Nc2ccc3c(c2)OCO3)N(C)C(=O)/C=C\c2ccc3c(c2)OCO3)cc1 (centres undefined)	1	13*	1	4	-5	-1
CCOc1ccc(-c2c(C(=O)NN=C(C)c3ccncc3)nnn2-c2nonc2N)cc1	x	x	x	4	x	x
O=C(CNc1ccc(F)cc1)N/N=C/c1c(O)ccc2ccccc12	15	27*	12	x	-1	11
CC(C)=C[C@H]1C[C@H](C)[C@H]2CC[C@H](C)c3c(O[C@@H]4OC[C@@H](O)[C@H](O)C4O)c(O)c(C)c1c32 (some centres undefined)	0	29*	-4	-2	4	1
COc1ccc(C=NNc2cc(N3CCOCC3)ncn2)c(OC)c1	x	x	x	-28	x	x
COc1ccccc1OCCC(=O)OCC(=O)Nc1cc(S(=O)(=O)N(C)C)ccc1Cl	5	-1	2	3	-3	22
Cc1cc2[nH]c3c4ccccc4nc(C)c3c2cc1C	-2	10*	3	x	-5	x
Cc1ccc(/C=C/C(=O)Nc2cc(S(N)(=O)=O)ccc2O)cc1	9	-6	12	6	24	2
CN(C(=O)c1cccc(NC(=O)Cc2ccc(NC(=O)C3CCCN(S(=O)(=O)c4cccc([N+](=O)[O-])c4)C3)cc2)c1)C1CCCCC1 (centres undefined)	-12	10*	-5	1	-14	x
O=C(CN1C(=O)S/C(=C\C=C\c2ccccc2)C1=O)Nc1ccc(O)cc1	-3	15*	-10	x	-47	-6
c1ccc(Nc2nnc(SCc3cccc4ccccc34)s2)cc1	-7	11*	-1	0	7	-1
C/C(=C1/SC(N2CC(C)OC(C)C2)=NC1=O)c1ccccc1 (centres undefined)	6	1	8	5	-1	28*
CC(=O)Nc1ccc(S(=O)(=O)NCCC(=O)Nc2ccc(C)c(Cl)c2)cc1	2	5	8	3	-1	1
Cc1occc1C(=O)NN=C/C=C/c1ccc(N(C)C)cc1	x	x	x	-28	x	x
S=C(NN=C1CCCCCC1)Nc1ccc(Cl)cc1	11	2	3	3	-2	1
O=C(Nc1ccc(OCc2ccccc2)cc1)c1cccc([N+](=O)[O-])c1	0	27*	2	1	-5	5
Cc1cc([N+](=O)[O-])cc(C)c1OCC(=O)NN=Cc1ccc(OC(=O)c2ccccc2)cc1	x	x	x	3	x	x
SMILES	PAFAH1B3 inh	GRIN3A LBD mod	PAFAH1B2 inh	UCH37 inh	PAFAH2 inh	pPAFAH FP inh
O=C(COc1ccc([N+](=O)[O-])cc1)Nc1ccc(NC(=O)c2ccccc2)cc1	-3	13*	-3	2	-8	6
CC1CCc2c(sc(NC(=S)NC(=O)c3ccccc3)c2C#N)C1 (centres undefined)	-4	1	-1	1	-8	2
O=C(CN1CCCc2ccccc21)N/N=C/c1ccccc1	-2	-1	-4	x	-4	6
O=C(CNc1cccc2ccccc12)NN=Cc1ccc(OC(=O)/C=C/c2ccco2)cc1	x	x	x	4	x	x
Nc1nc(Cl)cc(N2CCC(c3cc(-c4ccc(Cl)cc4Cl)n[nH]3)CC2)n1	-10	13*	-4	-1	1	2
Cc1cccc(-c2cc(=O)c(C(=O)O)cn2-c2ccc(F)cc2F)c1	8	13*	8	5	2	6
